Data on 16 compounds can be found in ChEMBL document CHEMBL1121454, “Alkylating nucleosides. 4. Synthesis and cytostatic activity of chloro- and iodomethylpyrazole nucleosides” (1980).

Assay type in all cases: functional
One experiment relates to HeLa. Briefly: Cytostatic activity against HeLa cells. Particulars: Homo sapiens, read-out: ED50 (the source's name). The gist of the method: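 HeLa cells at 10⁵ cells/mL in minimal Eagle's medium with 10% fetal calf serum, left 2–3 h at 37 °C in Leighton tubes to attach. Compound added as suspension in sterile saline with 0.05% Tween 80, 10% of final volume. Incubated 72 h at 37 °C. Growth from cell protein by Oyama–Eagle colorimetry; ED50 in μg/mL. 6-Mercaptopurine positive control.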

Experiment [1] has as its system Mus musculus. Kind of experiment: Number of cures on day 30 in mice bearing ECA tumor at 12.5 mg/kg. Summed up:
(§1)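 Ehrlich ascites carcinoma, about 5 × 10⁵ cells ip from a 7-day donor, in female ICR Swiss mice of 19–22 g. Nine ip doses at 24-h intervals from 24 h post-implant, in saline with 0.05% Tween 80, 0.4 mL. Groups of 7 treated, 30 controls; NCI protocols 1100/1200. Cures are survivors on day 30. 5-Fluorouracil 20 mg/kg/injection reference.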

Experiment [2] has as its system Mus musculus. Kind of experiment: Difference in weight on day 5 in mice bearing ECA tumor at 25 mg/kg. The gist of the method:
(§2)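 Female ICR Swiss mice, 19–22 g, given about 5 × 10⁵ Ehrlich ascites cells ip from a 7-day donor. Starting 24 h later, nine daily ip doses suspended in 0.9% NaCl with 0.05% Tween 80, 0.4 mL. Groups of 7 treated, 30 controls, per NCI protocols 1100/1200. Value is weight difference (g) between test and control animals.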

Experiment [3] concerns Mus musculus. Kind of experiment: Percent increase in median survival time of treated mice compared with controls at 12.5 mg/kg. Summed up:
(§3)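 Ehrlich carcinoma ascites in female ICR Swiss mice (19–22 g), about 5 × 10⁵ cells ip, per NCI protocols 1100/1200. From 24 h after implant, nine daily ip doses in saline with 0.05% Tween 80 (0.4 mL). Groups of 7 treated and 30 controls; 5-fluorouracil 20 (mg/kg)/injection as positive control. T/C × 100 taken from median survival time against controls; evaluation on day 30.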

Experiment [4] has as its system Mus musculus. Kind of experiment: Number of cures on day 30 in mice bearing ECA tumor at 25 mg/kg. Summed up:
as §1

Experiment [5] has as its system Mus musculus. Briefly: Percent increase in median survival time of treated mice compared with controls at 25 mg/kg. The gist of the method: as §3
The subject of experiment [6] is Mus musculus. Briefly: Difference in weight on day 5 in mice bearing ECA tumor at 12.5 mg/kg. The gist of the method:
as §2

The test system of experiment [7] is Mus musculus. Kind of experiment: Number of cures on day 30 in mice bearing ECA tumor at 50 mg/kg. Summed up:
as §1

Experiment [8] deals with Mus musculus. Briefly: Number of survivors on day 5 to that of number(7) of mice at 25 mg/kg ip in mice bearing ECA tumor was determined. Particulars: route intraperitoneal. The gist of the method:
(§4)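 Female ICR Swiss mice (19–22 g) given about 5 × 10⁵ Ehrlich ascites carcinoma cells ip from a 7-day donor tumour. Starting 24 h later, nine ip doses at 24-h intervals, suspended in 0.9% NaCl with 0.05% Tween 80, 0.4 mL per injection. Groups of 7 treated and 30 controls. Read-out is survivors on day 5 over mice started.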

In experiment [9] the test system is Mus musculus. Briefly: Number of survivors on day 5 to that of number(7) of mice at 50 mg/kg ip in mice bearing ECA tumor was determined. Particulars: route intraperitoneal. The gist of the method: as §4
For experiment [10], the system named is Mus musculus. Briefly: Difference in weight on day 5 in mice bearing ECA tumor at 50 mg/kg. Summed up:
as §2

Experiment [11] relates to Mus musculus. Briefly: Percent increase in median survival time of treated mice compared with controls at 50 mg/kg. The gist of the method: as §3
The test system of experiment [12] is Mus musculus. Briefly: Number of survivors on day 5 to that of number(7) of mice at 12.5 mg/kg ip in mice bearing ECA tumor was determined. Particulars: route intraperitoneal. Summed up: as §4

Molecules are shown by their SMILES. Values after ≈ are worked out from the molar mass of the structure shown. Some results are limits rather than exact numbers.

Turning to `CCOC(=O)c1cc(CCl)[nH]n1`, the EC50 in the experiment on HeLa was over 100 µg/mL.
As to `NC(=O)c1cc(CCl)[nH]n1`, in the experiment with HeLa, the EC50 was over 100 µg/mL.
Take `CC(=O)OC[C@H]1O[C@@H](n2nc(CCl)cc2C(N)=O)[C@H](OC(C)=O)[C@@H]1OC(C)=O`: the EC50 with HeLa stood at 26 µg/mL (≈ 62.2 µM).
Take `CCOC(=O)c1cc(CCl)nn1[C@@H]1O[C@H](COC(C)=O)[C@@H](OC(C)=O)[C@H]1OC(C)=O`: the EC50 in the experiment with HeLa came out at 32 µg/mL (≈ 71.6 µM).
Take `CC(=O)OC[C@H]1O[C@@H](n2nc(C(N)=O)cc2CCl)[C@H](OC(C)=O)[C@@H]1OC(C)=O`: the EC50 in the experiment with HeLa amounted to 12 µg/mL (≈ 28.7 µM).
Broadly, the T/C is the result in the treated group divided by that in the control group, in per cent. Turning to `CC(=O)OC[C@H]1O[C@@H](n2nc(C(N)=O)cc2CI)[C@H](OC(C)=O)[C@@H]1OC(C)=O`, the values for the Cures in the experiment with Mus musculus [1], in the experiment with Mus musculus [4] and in the experiment with Mus musculus [7] were 2, 4 and 1, respectively. Besides, the Weight difference with Mus musculus [2] is -0.25; in the experiment on Mus musculus [6], 0.3; in the experiment on Mus musculus [10], -0.5. Besides, in the experiment on HeLa, the EC50 amounted to 2 µg/mL (≈ 3.93 µM). The T/C in the experiment with Mus musculus [3] amounted to 121%; in the experiment with Mus musculus [5], 141%; in the experiment on Mus musculus [11] it was 100%. The Survivors in the experiment with Mus musculus [8], with Mus musculus [9] and in the experiment on Mus musculus [12] was 7 each time.
Turning to `CCOC(=O)c1cc(CI)nn1[C@@H]1O[C@H](COC(C)=O)[C@@H](OC(C)=O)[C@H]1OC(C)=O`, the EC50 in the experiment with HeLa turned out to be 5.5 µg/mL (≈ 10.2 µM).
Turning to `CC(=O)OC[C@H]1O[C@@H](n2nc(CI)cc2C(N)=O)[C@H](OC(C)=O)[C@@H]1OC(C)=O`, the Cures with Mus musculus [1] came to 2; in the experiment on Mus musculus [4], 4. Further, the Weight difference in the experiment with Mus musculus [2] was -0.4; with Mus musculus [6] it was -0.6; in the experiment on Mus musculus [10], -0.6. For the same compound, in the experiment with HeLa, the EC50 was determined as 1.5 µg/mL (≈ 2.95 µM). The T/C in the experiment on Mus musculus [3] is 131%; in the experiment on Mus musculus [5], 158%. Also, the Survivors in the experiment with Mus musculus [8], in the experiment on Mus musculus [9] and with Mus musculus [12] was 7 each time. Further, the T/C % in the experiment with Mus musculus [11] amounted to 63%.
With `CCOC(=O)c1cc(CCl)nn1C1O[C@@H](COC(C)=O)[C@H](OC(C)=O)[C@@H](OC(C)=O)[C@@H]1OC(C)=O` (some centres not stated), the EC50 with HeLa was determined as 40 µg/mL (≈ 77.1 µM).
`CCOC(=O)c1cc(CI)[nH]n1`: the EC50 in the experiment on HeLa was over 100 µg/mL.
As to `CC(=O)OC[C@@H]1OC(n2nc(CCl)cc2C(N)=O)[C@@H](OC(C)=O)[C@H](OC(C)=O)[C@H]1OC(C)=O` (some centres not stated), the EC50 with HeLa was determined as 18 µg/mL (≈ 36.7 µM).
Regarding `NC(=O)c1cc(CI)[nH]n1`, the EC50 in the experiment with HeLa is over 100 µg/mL.
In the case of `CC(=O)OC[C@H]1OC(n2nc(CCl)cc2C(N)=O)[C@H](OC(C)=O)[C@@H](OC(C)=O)[C@@H]1OC(C)=O` (some centres not stated), the EC50 with HeLa came to 12 µg/mL (≈ 24.5 µM).
With `CCOC(=O)c1cc(CCl)nn1C1O[C@H](COC(C)=O)[C@@H](OC(C)=O)[C@H](OC(C)=O)[C@H]1OC(C)=O` (some centres not stated), the EC50 in the experiment on HeLa is over 100 µg/mL.
For the compound `CCOC(=O)c1cc(CI)nn1C1O[C@@H](COC(C)=O)[C@H](OC(C)=O)[C@@H](OC(C)=O)[C@@H]1OC(C)=O` (some centres not stated), in the experiment with HeLa, the EC50 came out at 2.5 µg/mL (≈ 4.1 µM).
Turning to `CC(=O)OC[C@@H]1OC(n2nc(CI)cc2C(N)=O)[C@@H](OC(C)=O)[C@H](OC(C)=O)[C@H]1OC(C)=O` (some centres not stated), the Weight difference in the experiment with Mus musculus [2] was -0.1; with Mus musculus [10], -0.3. Besides, the EC50 in the experiment on HeLa is 2 µg/mL (≈ 3.44 µM). Further, the Cures with Mus musculus [4] is listed as 1; with Mus musculus [7] it was 4. Moreover, the T/C was 105% in the experiment with Mus musculus [5] and 176% with Mus musculus [11]. Further, the Survivors in the experiment with Mus musculus [8] and in the experiment on Mus musculus [9] was 7 in each case.
